Measurements taken from ChEMBL document CHEMBL5236609, “Optimization of 1,2,4-Triazole-3-thiones toward Broad-Spectrum Metallo-β-lactamase Inhibitors Showing Potent Synergistic Activity on VIM- and NDM-1-Producing Clinical Isolates” (J Med Chem, 2022).
Activity calls are given as the source filed them. The calls are words filed in the database; no cut-off is given here.

Key:
Escherichia coli = assay: Antimicrobial activity against blaNDM-1-producing multidrug-resistant Escherichia coli SI-004 clinical isolate assessed as meropenem MIC at 32 ug/ml by broth microdilution method (reference value: 64 ug/ml)
Bacteria [1] = assay: Inhibition of bacterial IMP-1 (unknown origin) expressed in Escherichia coli EXPRESS BL21(DE3) assessed as inhibition constant by measuring rate of substrate hydrolysis at 100 uM by UV-visible spectrophotometry relative to control
In short: (§1)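 Reporter-substrate assay with purified MBL (1–70 nM final) in 50 mM HEPES pH 7.5 at 30 °C. […] Inhibitor 0.5–1000 μM final. Ki derived from the v0/vi vs [I] slope assuming competitive inhibition, or from a Dixon plot. Ki given when inhibition >70%, otherwise % inhibition at 100 μM. Triplicate.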

Bacteria [2] = assay: Inhibition of bacterial VIM-4 (unknown origin) expressed in Escherichia coli EXPRESS BL21(DE3) assessed as inhibition constant by measuring rate of substrate hydrolysis at 100 uM by UV-visible spectrophotometry relative to control
In short: as §1

Pseudomonas aeruginosa = assay: Antimicrobial activity against blaVIM-2-producing multidrug-resistant Pseudomonas aeruginosa VA-182/00 clinical isolate assessed as meropenem MIC at 32 ug/ml by broth microdilution method (reference value: 128 ug/ml); type: functional; conditions: dose 32 µg/ml
In short: (§2)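 Inoculum was 5×10^4 CFU/well. Each inhibitor was present at a fixed 32 μg/mL, and MICs were also taken without inhibitor.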

Bacteria [3] = assay: Inhibition of bacterial VIM-2 (unknown origin) expressed in Escherichia coli EXPRESS BL21(DE3) assessed as inhibition constant by measuring rate of substrate hydrolysis at 100 uM by UV-visible spectrophotometry relative to control
In short: as §1

Klebsiella pneumoniae [4] = assay: Antimicrobial activity against blaVIM-1-producing multidrug-resistant Klebsiella pneumoniae K47-25 clinical isolate assessed as meropenem MIC at 32 ug/ml by broth microdilution method (reference value: […] ug/ml); type: functional; conditions: dose 32 µg/ml
In short: as §2

Bacteria [5] = assay: Inhibition of bacterial VIM-1 (unknown origin) expressed in Escherichia coli EXPRESS BL21(DE3) assessed as inhibition constant by measuring rate of substrate hydrolysis at 100 uM by UV-visible spectrophotometry relative to control
In short: as §1

Bacteria [6] = assay: Inhibition of bacterial NDM-1 (unknown origin) expressed in Escherichia coli EXPRESS BL21(DE3) assessed as inhibition constant by measuring rate of substrate hydrolysis at 100 uM by UV-visible spectrophotometry relative to control
In short: as §1

Klebsiella pneumoniae [7] = assay: Antimicrobial activity against blaVIM-4-producing multidrug-resistant Klebsiella pneumoniae VA-416/02 clinical isolate assessed as meropenem MIC at 32 ug/ml by broth microdilution method (reference value: […] ug/ml); type: functional; conditions: dose 32 µg/ml
In short: as §2

[8] = Inhibition of bacterial VIM-1 (unknown origin) expressed in Escherichia coli EXPRESS BL21(DE3) assessed as inhibition constant by measuring rate of substrate hydrolysis by UV-visible spectrophotometry; parameters: species or system Bacteria
In short: as §1

[9] = Metabolic stability in CD-1 mouse microsomes assessed as compound remaining after 40 mins LC-MS/MS analysis; type: ADME, Microsome; conditions: read-out: Activity
In short: (§3)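 Mouse liver microsomes, mixed gender, at 37 °C for 40 min; propranolol control. Reports t1/2, intrinsic clearance and % intact compound remaining at 40 min.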

[10] = Inhibition of bacterial IMP-1 (unknown origin) expressed in Escherichia coli EXPRESS BL21(DE3) assessed as inhibition constant by measuring rate of substrate hydrolysis by UV-visible spectrophotometry; parameters: species or system Bacteria
In short: as §1

[11] = Inhibition of bacterial VIM-4 (unknown origin) expressed in Escherichia coli EXPRESS BL21(DE3) assessed as inhibition constant by measuring rate of substrate hydrolysis by UV-visible spectrophotometry; parameters: species or system Bacteria
In short: as §1

[12] = Inhibition of bacterial NDM-1 (unknown origin) expressed in Escherichia coli EXPRESS BL21(DE3) assessed as inhibition constant by measuring rate of substrate hydrolysis by UV-visible spectrophotometry; parameters: species or system Bacteria
In short: as §1

[13] = Inhibition of bacterial VIM-2 (unknown origin) expressed in Escherichia coli EXPRESS BL21(DE3) assessed as inhibition constant by measuring rate of substrate hydrolysis by UV-visible spectrophotometry; parameters: species or system Bacteria
In short: as §1

[14] = Metabolic stability in CD-1 mouse microsomes assessed as half life at 37 degC by LC-MS/MS analysis; type: ADME, Microsome
In short: as §3

[15] = Cytotoxicity against human HeLa cells assessed as LDH release incubated for 24 hrs by membrane integrity assay; type: toxicity, cell-based
In short: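 HeLa cells (20,000/well) exposed to compound up to 250 μM for 24 h at 37 °C, 5% CO2 in DMEM with 10% FBS, 4.5 mg/mL glucose and 2 mM L-glutamine. LDH release expressed as % of Triton X-100 maximum lysis; IC50 is the concentration giving 50% cytotoxicity.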

Bacteria [16] = assay: Inhibition of bacterial VIM-2 (unknown origin) assessed as Zn(II) content in protein at >5 uM by overnight equilibrium dialysis
In short: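 VIM-2 or NDM-1 (3 μM final) in 50 mM HEPES pH 7.5 mixed with compound at 0–48 μM. Incubated 1 h on ice, then dialysed overnight at 4 °C against 50 mM HEPES pH 7.5. Zn(II) content measured by atomic absorption at 213.86 nm against a zinc standard curve. Each point averages three samples.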

| SMILES | MIC (Escherichia coli) [µg/mL] | inhibition (Bacteria [1]) [%] | inhibition (Bacteria [2]) [%] | MIC (Pseudomonas aeruginosa) [µg/mL] | inhibition (Bacteria [3]) [%] | MIC (Klebsiella pneumoniae [4]) [µg/mL] | inhibition (Bacteria [5]) [%] | inhibition (Bacteria [6]) [%] | MIC (Klebsiella pneumoniae [7]) [µg/mL] | Ki [8] [nM] | Ki [11] [nM] | Ki [12] [nM] | further results |
| --- | --- | --- | --- | --- | --- | --- | --- | --- | --- | --- | --- | --- | --- |
| O=C(O)[C@H](CCCn1c(-c2ccccc2)n[nH]c1=S)N(Cc1ccccc1)Cc1ccccc1 | 64 | < 30 | 64 | 128 | 63 | 2 | 38 | 32 | 4 | – | – | – | – |
| O=C(O)[C@H](CCCn1c(-c2ccccc2)n[nH]c1=S)NCc1cc[nH]c1 | – | < 30 | 32 | – | < 30 | – | – | < 30 | – | 5000 | – | – | – |
| CC(C)NCC(O)COc1cccc2ccccc12 (stereo not given) [PROPRANOLOL] | – | – | – | – | – | – | – | – | – | – | – | – | remaining at 40 min [9]: 31% |
| O=C(O)[C@H](CCCn1c(-c2ccccc2)n[nH]c1=S)NCc1ccccc1 | – | < 30 | < 30 | – | < 30 | – | – | < 30 | – | – | – | – | – |
| O=C(O)[C@H](CCCn1c(-c2ccccc2)n[nH]c1=S)NCc1cccnc1 | – | < 30 | < 30 | – | 47 | – | 48 | < 30 | – | – | – | – | – |
| Cc1ccc(C(C)N[C@@H](CCCn2c(-c3ccccc3)n[nH]c2=S)C(=O)O)cc1 (stereo not given in full) | – | < 30 | < 30 | – | 36 | – | – | < 30 | – | 10800 | – | – | – |
| O=C(O)[C@H](CCCCn1c(-c2ccccc2)n[nH]c1=S)N(Cc1c[nH]cn1)Cc1c[nH]cn1 | 0.06 | – | – | 16 | – | 0.03 | – | – | 0.03 | 40 | 470 | 360 | Ki [10]: 5000 nM; Ki [13]: 970 nM |
| O=C(O)[C@H](CCCn1c(-c2ccccc2)n[nH]c1=S)NCc1c[nH]c2ccccc12 | – | < 30 | < 30 | – | < 30 | – | – | < 30 | – | – | – | – | – |
| O=C(O)[C@H](Cn1c(-c2ccccc2)n[nH]c1=S)N(Cc1c[nH]cn1)Cc1c[nH]cn1 | 0.06 | – | – | 16 | – | 0.03 | – | – | 0.03 | 880 | 560 | 40 | Ki [10]: 4200 nM; Ki [13]: 1500 nM |
| Cn1cncc1CN[C@@H](CCCn1c(-c2ccccc2)n[nH]c1=S)C(=O)O | – | < 30 | < 30 | – | 47 | – | – | 38 | – | 9500 | – | – | – |
| O=C(O)[C@H](CCCn1c(-c2ccccc2)n[nH]c1=S)NCc1cncs1 | – | < 30 | – | – | 58 | – | 60 | < 30 | – | – | 3400 | – | – |
| O=C(O)[C@H](CCCCn1c(-c2ccccc2)n[nH]c1=S)NCc1c[nH]cn1 | – | 44 | < 30 | – | 39 | – | – | – | – | 1800 | – | 4000 | – |
| O=C(O)[C@H](CCCn1c(-c2ccccc2)n[nH]c1=S)NCc1cscn1 | – | 47 | 43 | – | < 30 | – | 55 | < 30 | – | – | – | – | – |
| Cc1[nH]cnc1CN[C@@H](CCCn1c(-c2ccccc2)n[nH]c1=S)C(=O)O | – | < 30 | < 30 | – | < 30 | – | 51 | < 30 | – | – | – | – | – |
| O=C(O)[C@H](CCCn1c(Cc2ccc3ccccc3c2)n[nH]c1=S)N(Cc1c[nH]cn1)Cc1c[nH]cn1 | 0.06 | – | – | 8 | – | 0.03 | – | – | 0.06 | 80 | 190 | 30 | Ki [10]: 11200 nM; Ki [13]: 270 nM |
| CCOC(=O)[C@H](CCc1ccccc1)N[C@@H](C)C(=O)N1CCC[C@H]1C(=O)O | – | – | – | – | – | – | – | – | – | – | – | – | half-life [14]: 1.05 h |
| CC(C)(C)OC(=O)NCCCCn1c(-c2ccccc2)n[nH]c1=S | – | < 30 | – | – | 53 | – | – | 42 | – | 750 | 3100 | – | – |
| O=C(O)[C@H](CCCn1c(-c2ccccc2)n[nH]c1=S)NCc1c[nH]cn1 | 64 | < 30 | < 30 | 128 | < 30 | 2 | 53 | 35 | 4 | – | – | – | – |
| Cc1[nH]cnc1CN(Cc1nc[nH]c1C)[C@@H](CCCn1c(-c2ccccc2)n[nH]c1=S)C(=O)O | 2 | 57 | – | 16 | – | 0.03 | – | – | 0.03 | 310 | 350 | 23 | CC50 at 24 h [15]: 141000 nM; Ki [13]: 220 nM |
| O=C(O)[C@H](CCCn1c(-c2ccccc2)n[nH]c1=S)NCc1ccccn1 | – | 34 | < 30 | – | 44 | – | < 30 | – | – | – | – | 2000 | – |
| O=C(O)[C@H](CCCn1c(-c2ccccc2)n[nH]c1=S)N(Cc1ccccn1)Cc1c[nH]cn1 | 0.06 | < 30 | – | 8 | – | 0.06 | – | – | 0.03 | 950 | 560 | 380 | CC50 at 24 h [15]: 175000 nM; Ki [13]: 640 nM |
| O=C(O)[C@@H](CCCn1c(-c2ccccc2)n[nH]c1=S)N(Cc1c[nH]cn1)Cc1c[nH]cn1 | 0.06 | – | – | 8 | – | 0.03 | – | – | 0.03 | 170 | 110 | 14 | Ki [10]: 7400 nM; Ki [13]: 190 nM; inhibition (Bacteria [16]): Active |
